In experiment [1] the target is T1, Tyrosine-protein phosphatase non-receptor type 1 (Rattus norvegicus) (UniProt P20417).
T1 sequence (whole entry): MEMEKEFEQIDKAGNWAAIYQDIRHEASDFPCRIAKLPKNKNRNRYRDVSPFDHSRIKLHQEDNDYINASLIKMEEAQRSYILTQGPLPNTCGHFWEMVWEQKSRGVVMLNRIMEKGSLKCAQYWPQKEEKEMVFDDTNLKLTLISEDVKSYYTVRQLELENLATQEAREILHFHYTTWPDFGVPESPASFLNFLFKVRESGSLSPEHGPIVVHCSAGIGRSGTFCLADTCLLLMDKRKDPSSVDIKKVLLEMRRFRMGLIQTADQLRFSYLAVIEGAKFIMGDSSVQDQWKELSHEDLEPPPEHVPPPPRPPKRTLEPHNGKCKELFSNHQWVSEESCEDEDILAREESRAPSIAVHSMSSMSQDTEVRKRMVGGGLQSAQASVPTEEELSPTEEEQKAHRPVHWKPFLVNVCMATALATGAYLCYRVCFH
Briefly: Inhibition of PTPase (PTP1B) activity in rat hepatic membrane at 50 uM concentration, using pNPP as the substrate. Format: cell membranes. As to conditions: Liver. The procedure, abridged: (§1)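 Liver membranes from male Sprague-Dawley rats (100-150 g), about 30 µg protein per well. Preincubated 10 min at 37 °C with compound in 1.25% DMSO in 50 mM HEPES pH 7.4. Then 6.33 mM pNPP for 30 min at 37 °C, stopped with NaOH. p-Nitrophenol read at 410 nm. Run in triplicate. Reported as percent of untreated control.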

The subject of experiment [2] is Mus musculus. Put plainly: Evaluated in vivo for their ability to decrease plasma glucose levels in diabetic C57BL/KsJ db/db mouse at a dose 100 mg/kg/day; NS=not significant. Format: functional, organism-based. A digest of the protocol: (§2)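 Diabetic db/db or ob/ob mice dosed orally once daily for 4 days. Plasma glucose and insulin reported as percent change from a vehicle-treated group. 4-6 mice per group. Significance set at p < 0.05 or p < 0.01 versus vehicle; NS means generally less than -15% change.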

Experiment [3] deals with Mus musculus. Put plainly: Evaluated for their ability to decrease plasma insulin levels in mouse at a dose 100 mg/kg/day. **p indicates <0.01. The format is functional. A digest of the protocol:
(§3)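 Mice dosed orally once daily for 4 days; plasma glucose and insulin measured and expressed as percent change versus a vehicle-treated group (mean ± SE, 4-6 mice/group). NS is generally less than -15% change. Significance is versus vehicle-treated mice.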

Experiment [4] relates to Mus musculus. Briefly: Evaluated in vivo for their ability to decrease plasma glucose levels in diabetic C57BL/KsJ ob/ob mouse at a dose 100 mg/kg/day. Format: functional. The procedure, abridged:
as §3

Experiment [5] deals with T1, Tyrosine-protein phosphatase non-receptor type 1 (Rattus norvegicus). Briefly: Inhibition of PTPase activity using recombinant r-PTP1B as the enzyme and IR-triphosphopeptide as substrate at 50 uM. The procedure, abridged: (§4)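 Rat recombinant PTP1B in 33 mM TRIS-HCl, 2 mM EDTA, 50 mM β-mercaptoethanol, pH 7.4 (about 1000-2000 nmol/min/mg). Preincubated 10 min at 37 °C with or without compound in HEPES buffer pH 7.4. Released phosphate read by malachite green-ammonium molybdate at 650 nm against a phosphate standard. Quadruplicates. IC50 by four-parameter logistic fit.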

Experiment [6] has as its system Mus musculus. Briefly: Evaluated for their ability to decrease plasma insulin levels in mouse at a dose 100 mg/kg/day. The format is functional. The procedure, abridged: as §3
The target in experiment [7] is T2, Tyrosine-protein phosphatase non-receptor type 1 (Rattus norvegicus, UniProt P20417).
T2 sequence (P20417 whole entry): T1 sequence (whole entry)
Briefly: Inhibition of PTPase activity using recombinant r-PTP1B as the enzyme and IR-triphosphopeptide as substrate. A digest of the protocol: as §4

The test system of experiment [8] is Mus musculus. Briefly: Evaluated in vivo for their ability to decrease plasma glucose levels in diabetic C57BL/KsJ db/db mouse at a dose 100 mg/kg/day.,*p indicates <0.05. The format is functional. The procedure, abridged:
as §3

Experiment [9] addresses T3, Tyrosine-protein phosphatase non-receptor type 1 (Mus musculus) (UniProt P35821).
T3 sequence (whole entry): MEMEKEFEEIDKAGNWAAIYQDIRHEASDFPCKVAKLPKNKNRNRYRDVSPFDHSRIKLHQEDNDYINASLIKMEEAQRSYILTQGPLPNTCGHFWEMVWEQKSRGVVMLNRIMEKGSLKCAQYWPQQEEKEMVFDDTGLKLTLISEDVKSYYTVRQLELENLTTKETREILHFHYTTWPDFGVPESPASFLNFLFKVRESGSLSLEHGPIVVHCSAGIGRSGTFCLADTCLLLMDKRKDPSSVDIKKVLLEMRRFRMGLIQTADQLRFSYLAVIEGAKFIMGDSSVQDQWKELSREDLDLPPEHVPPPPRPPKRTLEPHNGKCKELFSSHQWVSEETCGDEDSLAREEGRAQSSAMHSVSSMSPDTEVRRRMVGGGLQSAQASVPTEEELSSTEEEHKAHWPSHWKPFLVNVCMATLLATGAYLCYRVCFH
Briefly: In vivo ability to decrease plasma glucose levels in diabetic C57BL/KsJ ob/ob mouse at a dose 100 mg/kg/day. The format is functional, organism-based. A digest of the protocol: as §2

For experiment [10], the target named is T2, Tyrosine-protein phosphatase non-receptor type 1. Put plainly: Inhibition of PTPase activity using recombinant r-PTP1B and IR-triphosphopeptide as substrate; ND is no data. The procedure, abridged: as §4
For experiment [11], the target named is T3, Tyrosine-protein phosphatase non-receptor type 1 (Mus musculus). Briefly: Ability to decrease plasma insulin levels in mouse at a dose 100 mg/kg/day. The format is functional, organism-based. The procedure, abridged: as §2
For experiment [12], the system named is Mus musculus. Put plainly: Evaluated for their ability to decrease plasma insulin levels in mouse at a dose 100 mg/kg/day.; NS is non significant. The format is functional, organism-based. The procedure, abridged:
as §2

Experiment [13] relates to Mus musculus. Put plainly: Evaluated in vivo for their ability to decrease plasma glucose levels in diabetic C57BL/KsJ ob/ob mouse at a dose 100 mg/kg/day; NS is non significant. Format: functional, organism-based. The procedure, abridged: as §2
For experiment [14], the target named is T2, Tyrosine-protein phosphatase non-receptor type 1. Briefly: Inhibition of PTPase activity in rat hepatic membrane at a concentration of 50 uM using pNPP as the substrate. Format: cell membranes, Liver. The procedure, abridged: as §1
Experiment [15] relates to Mus musculus. Briefly: Evaluated for their ability to decrease plasma insulin levels in mouse at a dose 100 mg/kg/day; NS=not significant. Format: functional, organism-based. A digest of the protocol:
as §2

Experiment [16] deals with Mus musculus. Briefly: Evaluated in vivo for their ability to decrease plasma glucose levels in diabetic C57BL/KsJ db/db mouse at a dose 100 mg/kg/day.([…]). Format: functional. The procedure, abridged:
as §2

The target in experiment [17] is T1, Tyrosine-protein phosphatase non-receptor type 1 (Rattus norvegicus). Briefly: IC50 for PTPase activity, recombinant r-PTP1B as the enzyme .
Experiment [18] relates to Mus musculus. Put plainly: Evaluated for their ability to decrease plasma insulin levels in mouse at a dose 70 mg/kg/day; NS is not significant. Format: functional, organism-based. The procedure, abridged: as §2
Experiment [19] has as its system Mus musculus. Briefly: Evaluated in vivo for their ability to decrease plasma glucose levels in diabetic C57BL/KsJ db/db mouse at a dose 100 mg/kg/day; NS is not significant. Format: functional, organism-based. The procedure, abridged: as §2
Experiment [20] deals with Mus musculus. Put plainly: Evaluated in vivo for their ability to decrease plasma glucose levels in diabetic C57BL/KsJ ob/ob mouse at a dose 70 mg/kg/day; NS is not significant. The format is functional, organism-based. A digest of the protocol: as §2
The target of experiment [21] is T1, Tyrosine-protein phosphatase non-receptor type 1 (Rattus norvegicus). Briefly: Inhibition of PTPase activity using recombinant Protein-tyrosine phosphatase 1B as the enzyme and IR-triphosphopeptide as substrate at 50 uM. The procedure, abridged:
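Recombinant rat PTP1B (human 321-aa form assayed the same way), activity about 1000-2000 nmol/min/mg, preincubated with compound for 10 min at 37 °C in HEPES pH 7.4. The reaction is started with 50 µM triphosphorylated insulin receptor 1142-1153 dodecapeptide and run 30 min at 37 °C. Released phosphate read by malachite green-molybdate at 650 nm, in quadruplicate. Result is percent inhibition versus control.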

For experiment [22] the target is unchanged. Put plainly: Inhibition of Protein-tyrosine phosphatase 1B activity in rat hepatic membrane at a concentration of 50 uM using pNPP as the substrate. The format is cell membranes. As to conditions: Liver. The procedure, abridged: as §1

Active and inactive are the calls of the source. No cut-off for these calls is given here.

With `C/C(=C\CC1SC(=O)NC1=O)c1cccc(OCc2nc(-c3ccccc3)oc2C)c1` (stereo not given), the inhibition in [1] was determined as 5%. For the same compound, in the experiment with Mus musculus [2], the Decrease result is “inactive”.
As for `Cc1oc(-c2ccc(C(F)(F)F)cc2)nc1COc1cccc(/C(=C/Cn2oc(=O)[nH]c2=O)Cc2ccccc2)c1`, the Decrease is on record as 46% in the experiment on Mus musculus [3] and 23% in the experiment on Mus musculus [4]. Further, the inhibition in experiment [5] is 0.8%.
As to `C/C(=C\Cn1oc(=O)[nH]c1=O)c1cccc(OCc2nc(-c3ccc(C(F)(F)F)cc3)oc2-c2ccccc2)c1`, the Decrease is listed as 30% with Mus musculus [6] and 25% in the experiment on Mus musculus [4]. Also, in experiment [7], the 50% inhibitory concentration (IC50) is 300 nM.
Take `CCC/C(=C/Cn1oc(=O)[nH]c1=O)c1cccc(OCc2nc(-c3ccc(C(F)(F)F)cc3)oc2C)c1`: the Decrease in the experiment on Mus musculus [8] was 55%; in experiment [9], “Not significant”; in experiment [11] it was “Not significant”. In addition, the inhibition in experiment [1] was found to be 58%. In addition, the IC50 result in experiment [10] is “Not significant”.
Turning to `Cc1oc(-c2ccc(C(F)(F)F)cc2)nc1COc1cccc(/C(=C/Cn2oc(=O)[nH]c2=O)C(C)(C)C)c1`, the Decrease result in the experiment with Mus musculus [12] and in the experiment on Mus musculus [13] was “inactive” in each case. The compound also returned an Inhibition % in experiment [14] of 24%. For the same compound, the inhibition in [5] was 0.6%.
For the compound `CCCCCCCC/C(=C\Cn1oc(=O)[nH]c1=O)c1cccc(OCc2nc(-c3ccc(C(F)(F)F)cc3)oc2C)c1`, the Decrease result with Mus musculus [15] is “inactive”. Further, the Decrease in the experiment on Mus musculus [16] came to 43%. For the same compound, in experiment [17], the IC50 is 400 nM.
On to `C/C(=C\C=C\Cn1oc(=O)[nH]c1=O)c1cccc(OCc2nc(-c3ccccc3)oc2C)c1`, for which the Decrease entry with Mus musculus [18], in the experiment on Mus musculus [19] and in the experiment with Mus musculus [20] was “inactive” throughout. Also, the inhibition in experiment [21] is 1.4%; in experiment [22], 57%.

For the origin of these results see ChEMBL document CHEMBL1132971, “New azolidinediones as inhibitors of protein tyrosine phosphatase 1B with antihyperglycemic properties” (J Med Chem, 2000).
